Series [1] relates to Mus musculus. Put plainly: Antiinflammatory activity in zymosan induced C57BL/6 mouse model of lung injury assessed as reduction in PGE2 production in BALF at 4 mg/kg, ip pretreated for 3 days followed by zymosan challenge and measured after 24 hrs by ELISA. It counts as functional, organism-based. The gist of the method: (§1)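 Male C57BL/6 mice, 25–30 g. Dosed i.p. daily for 3 days, then zymosan 4 mg/kg in 40 μL saline given by intratracheal instillation. After 24 h, BALF collected with five 0.2 mL PBS washes and centrifuged. Supernatant assayed for PGE2 and total protein. Cells counted by hemocytometer, and ≥300 cells on stained smears scored for differential counts. Left lung weighed, dried at 48 °C for 48 h, reweighed for wet/dry ratio.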
On the technique in general: ELISA stands for enzyme-linked immunosorbent assay.

Series [2] has as its system Mus musculus. Put plainly: Antiinflammatory activity in zymosan induced C57BL/6 mouse model of lung injury assessed as reduction in immune cell infiltration in BALF at 4 mg/kg, ip pretreated for 3 days followed by zymosan challenge and measured after 24 hrs by Diff-Quick staining based assay. It counts as functional, organism-based. An outline of the steps:
as §1

Series [3] concerns the target Signal transducer and activator of transcription 3 (Mus musculus) (UniProt P42227). Description: Effect on STAT3 phosphorylation in mouse MHS cells assessed as phosphorylated STAT3 level at 15 ug/ml by Western blot analysis relative to tubulin (reference value: 1). The series is classed as cell-based. (In general: In western blotting, separated proteins are transferred to a membrane and probed.)

The species entered for series [4] is Mus musculus. Description: Antiinflammatory activity in mouse MHS cells assessed as reduction in zymosan-induced iNOS mRNA expression preincubated for 30 mins followed by zymosan challenge and measured after 6 to 24 hrs by TRIzol reagent based qRT-PCR analysis. It counts as functional, cell-based. An outline of the steps: (§2)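 MH-S alveolar macrophages grown in RPMI 1640 with 10% FBS at 37 °C and 5% CO2. Cells pretreated for 30 min, then given zymosan 10 μg/mL for 6 h. mRNA measured by SYBR Green real-time PCR (95 °C 10 min; 42 cycles of 95 °C 10 s, 60 °C 60 s) with actin as reference. Normalized to control; mean ± SD, n≥3.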
Background: In qPCR the cycle at which signal appears reflects the starting amount.

Series [5] deals with Signal transducer and activator of transcription 3 (Mus musculus) (UniProt P42227). Put plainly: Inhibition of zymosan-induced STAT3 phosphorylation in mouse MHS cells assessed as phosphorylated STAT3 level at 1.5 ug/ml by Western blot analysis relative to tubulin (reference value: 2.1). The series is classed as cell-based. The gist of the method: (§3)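 MH-S cells pretreated, then stimulated with zymosan 10 μg/mL. Phospho-JAK1 (Y1022/1023), phospho-STAT3 (Y705) and phospho-IKKα/β detected by Western blot against total protein and tubulin. Zymosan time course 1–30 min for JAK1/STAT3 and 1–60 min for IKK. Normalized to control; mean ± SD, n≥3.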
Chain of Signal transducer and activator of transcription 3 (Mus musculus) (P42227 whole entry): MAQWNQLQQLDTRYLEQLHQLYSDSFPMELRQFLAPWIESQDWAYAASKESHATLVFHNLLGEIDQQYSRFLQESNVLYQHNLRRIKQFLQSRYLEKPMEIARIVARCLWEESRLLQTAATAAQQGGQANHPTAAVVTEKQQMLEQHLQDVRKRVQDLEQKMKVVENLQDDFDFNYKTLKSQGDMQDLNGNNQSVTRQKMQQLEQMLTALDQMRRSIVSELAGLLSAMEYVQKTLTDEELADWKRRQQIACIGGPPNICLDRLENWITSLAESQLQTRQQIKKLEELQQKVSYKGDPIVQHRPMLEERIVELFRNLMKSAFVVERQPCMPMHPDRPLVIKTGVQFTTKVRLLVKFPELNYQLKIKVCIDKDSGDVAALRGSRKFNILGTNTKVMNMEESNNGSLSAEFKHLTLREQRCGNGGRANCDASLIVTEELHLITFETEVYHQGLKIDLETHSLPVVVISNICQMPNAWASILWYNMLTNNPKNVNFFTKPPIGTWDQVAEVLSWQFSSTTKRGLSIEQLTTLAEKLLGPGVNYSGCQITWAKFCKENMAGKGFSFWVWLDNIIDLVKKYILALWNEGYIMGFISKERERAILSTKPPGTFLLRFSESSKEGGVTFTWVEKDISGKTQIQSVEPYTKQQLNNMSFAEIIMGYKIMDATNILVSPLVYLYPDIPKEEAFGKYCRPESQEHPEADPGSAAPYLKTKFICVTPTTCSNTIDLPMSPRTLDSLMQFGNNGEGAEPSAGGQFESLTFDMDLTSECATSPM

Series [6] is filed under the species Mus musculus. Description: Antiinflammatory activity in mouse MHS cells assessed as reduction in zymosan-induced TNFalpha mRNA expression preincubated for 30 mins followed by zymosan challenge and measured after 6 to 24 hrs by TRIzol reagent based qRT-PCR analysis. It counts as functional, cell-based. An outline of the steps: as §2
Series [7] concerns Mus musculus. Put plainly: Antiinflammatory activity in zymosan induced C57BL/6 mouse model of lung injury assessed as reduction in total protein level in BALF at 4 mg/kg, ip pretreated for 3 days followed by zymosan challenge and measured after 24 hrs. It counts as functional, organism-based. An outline of the steps: as §1
The nature of series [8]: Effect on nitrite level in mouse MHS cells at 1.5 to 15 ug/ml after 30 mins by Griess assay. The series is classed as ADME, cell-based. The note with it: 0.5 h.
For series [9], the species on record is Mus musculus. Description: Antiinflammatory activity in mouse MHS cells assessed as reduction in zymosan-induced IL-6 mRNA expression preincubated for 30 mins followed by zymosan challenge and measured after 6 to 24 hrs by TRIzol reagent based qRT-PCR analysis. It counts as functional, cell-based. An outline of the steps: as §2
Series [10] deals with Mus musculus. Put plainly: Antiinflammatory activity in zymosan induced C57BL/6 mouse model of lung injury assessed as reduction in hypertrophic smooth muscle cells at 4 mg/kg, ip pretreated for 3 days followed by zymosan challenge and measured after 24 hrs by H and E staining based microscopic analysis. The series is classed as functional, organism-based. The gist of the method: (§4)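 Male C57BL/6 mice dosed i.p. for 3 days, then given zymosan (4 mg/kg, i.t.) or saline. Lungs harvested 24 h later. Right lung fixed in 10% formalin, embedded in paraffin, cut into 5 μm sections, stained with H&E or Masson's trichrome and examined by microscopy. Collagen also measured by hydroxyproline assay on lung lysates. Mean ± SD, n≥4.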

In series [11] the test system is Mus musculus. Description: Effect on morphological changes in lungs of C57BL/6 mouse at 4 mg/kg, ip administered for 3 days by H and E staining based microscopic analysis. Particulars: in vivo, 72 h. The series is classed as ADME, organism-based. An outline of the steps: as §4
Series [12] deals with T1, I-kappa-B kinase (Mus musculus) (UniProt Q60680+O88351+O88522). Put plainly: Inhibition of zymosan-induced IKK phosphorylation in mouse MHS cells assessed as phosphorylated IKK level at 15 ug/ml by Western blot analysis relative to tubulin (reference value: 1.8). It counts as cell-based. The gist of the method:
as §3

Series [13] concerns the target T1, I-kappa-B kinase (Mus musculus). Description: Inhibition of zymosan-induced IKK phosphorylation in mouse MHS cells assessed as phosphorylated IKK level at 1.5 ug/ml by Western blot analysis relative to tubulin (reference value: 1.8). It counts as cell-based. The gist of the method:
as §3

The species named for series [14] is Mus musculus. Put plainly: Antiinflammatory activity in mouse MHS cells assessed as reduction in zymosan-induced COX2 mRNA expression preincubated for 30 mins followed by zymosan challenge and measured after 6 to 24 hrs by TRIzol reagent based qRT-PCR analysis. The series is classed as functional, cell-based. The gist of the method:
as §2

A short description of series [15]: Antiinflammatory activity in mouse MHS cells assessed as reduction in zymosan-induced COX2 protein expression at 15 ug/ml preincubated for 30 mins followed by zymosan challenge and measured after 6 to 24 hrs by Western blotting analysis relative to control (reference value: 2.2 +/- 1.8). It counts as functional.
The species named for series [16] is Mus musculus. Description: Antiinflammatory activity in mouse MHS cells assessed as reduction in zymosan-induced IL-6 protein expression at 1.5 to 15 ug/ml preincubated for 30 mins followed by zymosan challenge and measured after 6 to 24 hrs. It counts as functional, cell-based. The gist of the method: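 MH-S cells pretreated for 30 min, then given zymosan 10 μg/mL for 24 h. IL-6 and TNFα protein in culture supernatant assessed by cytokine array. Values normalized to control; mean ± SD, n≥3.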

The target in series [17] is Signal transducer and activator of transcription 3 (Mus musculus) (UniProt P42227). Put plainly: Inhibition of zymosan-induced STAT3 phosphorylation in mouse MHS cells assessed as phosphorylated STAT3 level at 15 ug/ml by Western blot analysis relative to tubulin (reference value: 2.1). The series is classed as cell-based. The gist of the method: as §3
A short description of series [18]: Effect on iNOS protein expression in mouse MHS cells at 15 ug/ml after 30 mins by Western blotting analysis relative to tubulin (reference value: 1). It counts as ADME, cell-based. Particulars: 0.5 h.
For series [19], the system named is Mus musculus. Put plainly: Antiinflammatory activity in zymosan induced C57BL/6 mouse model of lung injury assessed as reduction in wet to dry lung edema ratio at 4 mg/kg, ip pretreated for 3 days followed by zymosan challenge and measured after 24 hrs. It counts as functional, organism-based. An outline of the steps:
as §1

Series [20] in a line: Antiinflammatory activity in mouse MHS cells assessed as reduction in zymosan-induced iNOS protein expression at 15 ug/ml preincubated for 30 mins followed by zymosan challenge and measured after 6 to 24 hrs by Western blotting analysis relative to control (reference value: 2.93 +/- 0.84). It counts as functional.
The nature of series [21]: Antiinflammatory activity in mouse MHS cells assessed as reduction in zymosan-induced COX2 protein expression at 1.5 ug/ml preincubated for 30 mins followed by zymosan challenge and measured after 6 to 24 hrs by Western blotting analysis relative to control (reference value: 2.2 +/- 1.8). It counts as functional.
Series [22] is filed under the species Mus musculus. Description: Antiinflammatory activity in mouse MHS cells assessed as reduction in zymosan-induced nitrite production at 1.5 to 15 ug/ml preincubated for 30 mins followed by zymosan challenge and measured after 6 to 24 hrs by Griess assay. It counts as functional, cell-based. The gist of the method:
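MH-S cells pretreated for 30 min, then given zymosan 10 μg/mL for 24 h. Supernatant nitrite reacted with equal volumes of 0.1% NED and 1% sulfanilamide in 5% phosphoric acid, 10 min in the dark. Absorbance read at 520 nm. Mean ± SD, n≥3.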

The structures appear in SMILES notation. The source made the active and inactive calls. The rule behind the calls is not given here.

`CC(C)=CCOc1c2occc2cc2ccc(=O)oc12` [PENTOSALEN]: the result in series [1], in series [2], in [7], in series [10], in series [16] and in series [19] was Active. Moreover, the result in [22] was Active. Further, the fold change (FC) in series [3] was 1.2; in series [5], 1.8; in [12] it was 1; in [13] it was 1.2; in series [15] it was 1.8; in series [17], 1.3. Moreover, the “fold change (FC)” value was determined as 0.9 in series [18], 1.5 in [20] and 2.2 in series [21]. For the same compound, the Activity result was “Dose-dependent effect” in [4]; “Dose-dependent effect” in series [6]; “Non-Toxic” in series [8]; “Dose-dependent effect” in series [9]; “Non-Toxic” in [11]; “Dose-dependent effect” in [14].

Values taken from ChEMBL document CHEMBL4480455, “Anti-inflammatory Property of Imperatorin on Alveolar Macrophages and Inflammatory Lung Injury” (J Nat Prod, 2019).
